Measured values as given in ChEMBL document CHEMBL2380217, “Design, synthesis, and biological evaluation of aminoalkylindole derivatives as cannabinoid receptor ligands with potential for treatment of alcohol abuse” (J Med Chem, 2013).
Calls of active or inactive are those of the source. The calls are words filed in the database; no cut-off is given here.

Assays:
[1] = target: Cannabinoid receptor 2 (Mus musculus) (UniProt P47936); test: Displacement of [3H]CP-55940 from mouse […] CB2 receptor at 1 uM after 90 mins by scintillation counting analysis; type: tissue-based
Method in brief: (§1)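 Buffer: 50 mM Tris, 0.05% BSA, 0.1% ethanol; triplicate. Non-specific binding with 10 μM WIN-55,212-2. Bound ligand collected by GF/B filtration and counted by liquid scintillation. Specific binding expressed as % of that without competitor.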

[2] = target: Cannabinoid receptor 1 (Mus musculus) (UniProt P47746); test: Displacement of [3H]CP-55940 from mouse brain CB1 receptor at 1 uM after 90 mins by scintillation counting analysis; type: tissue-based; method in brief: as §1
[3] = target: Cannabinoid receptor 1 (Mus musculus) (UniProt P47746); test: Agonist activity at CB1 receptor in mouse Neuro2a cells assessed as inhibition of forskolin-stimulated adenylyl cyclase activity at 10 uM after 15 mins by liquid scintillation spectrophotometry; type: functional, cell-based
Method in brief: (§2)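 Neuro2A-WT (endogenous CB1), CHO-hCB2 or CHO-WT cells, 4 million per well, attached overnight. Labelled 4 h at 37 °C with [3H]adenine 2.5 μCi/mL plus 0.5 mM IBMX. Then 15 min at 37 °C in KRH buffer with 0.5 mM IBMX, 10 μM forskolin, and vehicle (0.2% ethanol) or compound (0.1 nM–10 μM), triplicate. Stopped with HCl; [3H]cAMP isolated on acidic alumina, counted by scintillation. Expressed as % of vehicle cAMP. Antagonist added 5 min before agonist.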

Cannabinoid receptor 2 [4] = target: T1, Cannabinoid receptor 2 (Homo sapiens, UniProt P34972); test: Agonist activity at human CB2 receptor transfected in CHO cells assessed as inhibition of forskolin-stimulated adenylyl cyclase activity at 10 uM after 15 mins by liquid scintillation spectrophotometry; type: functional, cell-based; method in brief: as §2
Mus musculus [5] = test: Inhibition of ethyl alcohol-induced conditioned place preference in Swiss mouse at 10 mg/kg, ip administered 1 hr prior to ethyl alcohol pairing; type: functional, organism-based; parameters: dose 10 mg/kg
Method in brief: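 Male NIH Swiss mice in 3-compartment chambers. 30-min pre-test to find preferred side. Then Mon–Thu daily: saline in the preferred side (30 min) and, ~4 h later, 2 g/kg ethanol in the non-preferred side (30 min). Compound 10 mg/kg given 1 h before each ethanol pairing. Friday post-test; score = post minus pre time on the ethanol side. One-way ANOVA with Tukey.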

Mus musculus [6] = test: Toxicity in Swiss mouse assessed as reduction in body weight at 10 mg/kg, ip for 10 days; type: organism-based; parameters: dose 10 mg/kg, route intraperitoneal; conditions: in vivo, 240 h
Method in brief: (§3)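 Male NIH Swiss mice in a two-bottle home-cage choice, 10% (v/v) ethanol vs water, 24 h access. Intake read twice weekly and bottle positions switched. Preference = ethanol/total fluid × 100. After stable baseline (<10% variation over 3 days), 10 mg/kg i.p. daily for 10 days. Vehicle: 8% Tween/92% water, given for 10 days. Body weight tracked.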

Mus musculus [7] = test: Toxicity in Swiss mouse assessed as alteration in total fluid intake at 10 mg/kg, ip for 10 days; type: organism-based; parameters: dose 10 mg/kg, route intraperitoneal; conditions: in vivo, 240 h; method in brief: as §3
Mus musculus [8] = test: Reduction in ethyl alcohol preference in Swiss mouse at 10 mg/kg, ip for 10 days; type: functional, organism-based; parameters: dose 10 mg/kg; method in brief: as §3
Mus musculus [9] = test: Antagonist activity at CB1 receptor in Swiss mouse assessed as reduction in hypothermic effect at 10 mg/kg, ip administered 30 mins prior to JWH-073 addition; type: functional, organism-based; parameters: dose 10 mg/kg
Method in brief: (§4)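 Male NIH Swiss mice (25–30 g) with glass-encapsulated radiotelemetry probes implanted in the peritoneal cavity; at least 7 days of recovery, housed singly. Baseline recorded for at least 1 hr, then i.p. injection of drug or vehicle. […] Groups of 4–8. One-way ANOVA with Tukey.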

CHO = test: Effect on adenylyl cyclase activity in wild type CHO cells at 10 uM; type: cell-based; conditions: Cricetulus griseus; method in brief: as §2
[10] = target: Cannabinoid receptor 1 (Mus musculus) (UniProt P47746); test: Antagonist activity at CB1 receptor in mouse Neuro2a cells assessed as forskolin-stimulated adenylyl cyclase activity at 1 uM after 15 mins by liquid scintillation spectrophotometry in presence of JWH-073; type: functional, cell-based; method in brief: as §2
Mus musculus [11] = test: Agonist activity at CB1 receptor in Swiss mouse assessed as hypothermic effect at 10 mg/kg, ip; type: functional, organism-based; parameters: dose 10 mg/kg; method in brief: as §4
Cannabinoid receptor 2 [12] = target: T1, Cannabinoid receptor 2; test: Agonist activity at human CB2 receptor transfected in CHO cells assessed as inhibition of forskolin-stimulated adenylyl cyclase activity after 15 mins by liquid scintillation spectrophotometry; type: functional, cell-based; method in brief: as §2
Cannabinoid receptor 1 = Cannabinoid receptor 1 (Mus musculus, UniProt P47746); test: Agonist activity at CB1 receptor in mouse Neuro2a cells assessed as inhibition of forskolin-stimulated adenylyl cyclase activity after 15 mins by liquid scintillation spectrophotometry; type: functional, cell-based
Method in brief: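 Neuro2A cells with endogenous CB1, plated overnight to 80–90% confluency, labelled 4 h at 37 °C with [3H]adenine (2.5 μCi/mL) plus 0.5 mM IBMX. Then 15 min at 37 °C in Krebs Ringer HEPES with 0.5 mM IBMX, 10 μM forskolin and compound (0.1 nM–10 μM; 10 μM for the screen) or 0.2% ethanol vehicle, in triplicate. HCl stop, alumina column. [3H]cAMP is given as % of vehicle.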

Chain of Cannabinoid receptor 2 (Mus musculus) (P47936 whole entry): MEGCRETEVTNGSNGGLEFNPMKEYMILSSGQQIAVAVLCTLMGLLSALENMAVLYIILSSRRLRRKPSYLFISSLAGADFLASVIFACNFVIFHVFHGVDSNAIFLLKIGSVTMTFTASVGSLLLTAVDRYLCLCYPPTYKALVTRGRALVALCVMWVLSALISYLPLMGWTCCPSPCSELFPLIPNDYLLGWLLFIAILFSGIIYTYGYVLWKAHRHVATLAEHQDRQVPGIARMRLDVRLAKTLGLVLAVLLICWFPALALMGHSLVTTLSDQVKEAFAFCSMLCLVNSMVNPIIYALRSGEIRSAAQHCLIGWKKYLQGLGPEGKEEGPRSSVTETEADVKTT
T1 sequence (P34972 whole entry): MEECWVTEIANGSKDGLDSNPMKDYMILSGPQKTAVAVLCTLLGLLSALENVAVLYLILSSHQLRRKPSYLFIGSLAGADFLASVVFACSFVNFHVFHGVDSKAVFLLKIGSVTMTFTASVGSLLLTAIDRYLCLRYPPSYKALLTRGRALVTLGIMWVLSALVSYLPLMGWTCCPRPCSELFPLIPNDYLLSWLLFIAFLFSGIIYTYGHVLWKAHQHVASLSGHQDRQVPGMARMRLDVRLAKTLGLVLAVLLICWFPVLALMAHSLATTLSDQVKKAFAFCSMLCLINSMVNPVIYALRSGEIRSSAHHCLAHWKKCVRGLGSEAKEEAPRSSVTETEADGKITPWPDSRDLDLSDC
Chain of Cannabinoid receptor 1 (P47746 whole entry): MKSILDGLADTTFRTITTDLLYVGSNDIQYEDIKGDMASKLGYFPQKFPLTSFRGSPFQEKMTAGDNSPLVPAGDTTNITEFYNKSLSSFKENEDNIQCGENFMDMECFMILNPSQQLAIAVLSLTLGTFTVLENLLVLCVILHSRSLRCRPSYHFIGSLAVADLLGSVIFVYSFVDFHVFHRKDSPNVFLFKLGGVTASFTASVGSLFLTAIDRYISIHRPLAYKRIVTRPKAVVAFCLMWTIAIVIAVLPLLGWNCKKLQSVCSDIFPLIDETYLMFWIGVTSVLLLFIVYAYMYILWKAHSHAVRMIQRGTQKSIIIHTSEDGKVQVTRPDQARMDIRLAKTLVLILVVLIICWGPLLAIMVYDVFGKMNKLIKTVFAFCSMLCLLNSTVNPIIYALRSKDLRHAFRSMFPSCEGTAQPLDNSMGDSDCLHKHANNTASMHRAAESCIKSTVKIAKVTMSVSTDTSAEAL
Chain of Cannabinoid receptor 1 (Mus musculus) (P47746 whole entry): as above

| Structure (SMILES) | Activity [1] [%] | Activity [2] [%] | inhibition [3] [%] | inhibition (Cannabinoid receptor 2 [4]) [%] | other results |
| --- | --- | --- | --- | --- | --- |
| CCCCn1cc(C(=O)Cc2ccc(F)c(F)c2)c2cccc(OC)c21 | 80 | 41 | – | – | – |
| CCCCCCC(C)(C)c1ccc([C@@H]2C[C@H](O)CC[C@H]2CCCO)c(O)c1 | – | – | 45 | – | – |
| COc1cccc2c(C(=O)c3cccc4ccccc34)cn(CCN3CCOCC3)c12 | 100 | 100 | 39 | 37 | – |
| CCCCn1cc(C(=O)Cc2ccccc2F)c2cccc(OC)c21 | 99 | 84 | 45 | 1 | – |
| CCCCn1cc(C(=O)Cc2cccc(F)c2F)c2cccc(OC)c21 | 97 | 80 | 35 | -6 | – |
| CCCCn1cc(Cc2cccc3ccccc23)c2cccc(OC)c21 | 97 | 90 | 18 | 33 | Activity (Mus musculus [5]): Active; Activity (Mus musculus [6]): Non-toxic; Activity (Mus musculus [7]): Toxic; Activity (Mus musculus [8]): Active; Activity (Mus musculus [9]): Active; Activity (CHO): inactive; Activity [10]: Active |
| CCCCn1cc(C(=O)c2cccc3ccccc23)c2cc(O)ccc21 | 91 | 97 | 39 | 37 | – |
| Cc1c(C(=O)NN2CCCCC2)nn(-c2ccc(Cl)cc2Cl)c1-c1ccc(Cl)cc1 [RIMONABANT] | – | – | – | – | Activity (Mus musculus [5]): Active; Activity (Mus musculus [6]): Toxic; Activity (Mus musculus [7]): Toxic; Activity (Mus musculus [8]): Active |
| CCCCn1cc(C(=O)Cc2cccc(F)c2)c2cccc(OC)c21 | 91 | 63 | – | – | – |
| CCCCn1cc(C(=O)c2cccc3ccccc23)c2ccccc21 | – | – | – | – | Activity (Mus musculus [11]): Active; Ki (Cannabinoid receptor 2 [12]): 9.8 nM; Ki (Cannabinoid receptor 1): 12.9 nM |
| CCCCn1cc(C(=O)c2ccc(F)cc2)c2cccc(OC)c21 | 99 | 84 | 45 | 38 | – |
| CCCCn1cc(C(=O)Cc2ccccc2)c2cccc(O)c21 | 20 | 21 | – | – | – |
| CCCCn1cc(-c2cccc3ccccc23)c2cccc(OC)c21 | 97 | 98 | 39 | 37 | – |
| CCCCn1cc(C(=O)Cc2ccc(OC)cc2)c2cccc(OC)c21 | 64 | 38 | – | – | – |
| CCCCn1cc(-c2ccc3ccccc3c2)c2cccc(OC)c21 | 91 | 82 | 16 | 20.8 | Activity (Mus musculus [5]): Active; Activity (Mus musculus [6]): Non-toxic; Activity (Mus musculus [7]): Toxic; Activity (Mus musculus [8]): Active; Activity (Mus musculus [9]): Active; Activity (CHO): inactive; Activity [10]: Active |
| CCCCn1cc(C(=O)Cc2ccc(F)cc2)c2cccc(CC)c21 | 88 | 63 | – | – | – |
| CCCCn1cc(C(=O)Cc2cccc3ccccc23)c2cccc(O)c21 | 21 | 37 | – | – | – |
| CCCCn1cc(C(=O)Cc2ccc(O)cc2)c2cccc(O)c21 | 10 | 10 | – | – | – |
| CCCCn1cc(C(=O)Cc2ccc(F)cc2)c2cccc(O)c21 | 10 | 29 | – | – | – |
| CC1=CC[C@@H]2[C@@H](C1)c1c(O)cc(CC#CCCCNS(C)(=O)=O)cc1OC2(C)C | – | – | – | – | Activity [10]: Active |
| CCCCn1cc(C(=O)Cc2cccc3ccccc23)c2cccc(OC)c21 | 91 | 81 | 34 | – | – |
| CCCCn1cc(C(=O)c2cccc3ccccc23)c2cc(OC)ccc21 | 90 | 90 | 47 | 31 | – |
| CCCCn1cc(C(=O)Cc2ccc(F)cc2)c2cccc(OC)c21 | 80 | 55 | -4 | 22 | – |
| CCCCn1cc(C(=O)c2cccc3ccccc23)c2cccc(O)c21 | 90 | 99 | 55 | 38 | Ki (Cannabinoid receptor 2 [12]): 78.3 nM; IC50 (Cannabinoid receptor 1): 225 nM; Ki (Cannabinoid receptor 1): 24.2 nM |
| CCCCn1cc(C(=O)c2cccc3ccccc23)c2cccc(OC)c21 | 100 | 93 | 51 | 52 | – |
| CCCCn1cc(C(=O)Cc2ccccc2)c2cccc(OC)c21 | 91 | 69 | 34 | 16 | – |
